Experimental data: ChEMBL document CHEMBL1152128, “Catalytic site-selective synthesis and evaluation of a series of erythromycin analogs” (2008)
Converted amounts (≈) assume the structure as drawn.

Key:
Enterococcus faecalis = test: Antibacterial activity against Enterococcus faecalis ATCC 29212; format: functional
How it was run: (§1)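 Broth microdilution MIC in Mueller Hinton II broth, 384-well format, quadruplicate wells. The compound is serially diluted two-fold from DMSO stocks, with final concentrations half of 64 to 0.0625 µg/mL. The inoculum is a 0.5 McFarland culture diluted 100-fold, mixed 1:1 with compound to 20 µL per well. Plates are incubated 24 h at 35 °C. MIC is the lowest concentration with no visible growth; OD620 is also read.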

Staphylococcus aureus = test: Antibacterial activity against Staphylococcus aureus ATCC 29213; format: functional; how it was run: as §1

Row | MIC (Enterococcus faecalis) [µg/mL] | MIC (Staphylococcus aureus) [µg/mL] | Compound
1 | > 32 | > 32 | CCCCCCCC(=O)O[C@H]1[C@H](O[C@@H]2[C@@H](C)[C@H](O[C@H]3C[C@@](C)(OC)[C@@H](O)[C@H](C)O3)[C@@H](C)C(=O)O[C@H](CC)[C@](C)(O)[C@H](OC(=O)CCCCCCC)[C@@H](C)C(=O)[C@H](C)C[C@]2(C)O)O[C@H](C)C[C@@H]1N(C)C
2 | 32 (≈ 37.2 µM) | 32 (≈ 37.2 µM) | CCCCCCCC(=O)O[C@@H]1[C@@H](C)C(=O)[C@H](C)C[C@](C)(O)[C@H](O[C@@H]2O[C@H](C)C[C@H](N(C)C)[C@H]2O)[C@@H](C)[C@H](O[C@H]2C[C@@](C)(OC)[C@@H](O)[C@H](C)O2)[C@@H](C)C(=O)O[C@H](CC)[C@]1(C)O
3 | 32 (≈ 40.5 µM) | 16 (≈ 20.3 µM) | CCC(=O)O[C@@H]1[C@@H](C)C(=O)[C@H](C)C[C@](C)(O)[C@H](O[C@@H]2O[C@H](C)C[C@H](N(C)C)[C@H]2O)[C@@H](C)[C@H](O[C@H]2C[C@@](C)(OC)[C@@H](O)[C@H](C)O2)[C@@H](C)C(=O)O[C@H](CC)[C@]1(C)O
4 | 32 (≈ 37.8 µM) | 32 (≈ 37.8 µM) | CCC(=O)O[C@H]1[C@H](O[C@@H]2[C@@H](C)[C@H](O[C@H]3C[C@@](C)(OC)[C@@H](O)[C@H](C)O3)[C@@H](C)C(=O)O[C@H](CC)[C@](C)(O)[C@H](OC(=O)CC)[C@@H](C)C(=O)[C@H](C)C[C@]2(C)O)O[C@H](C)C[C@@H]1N(C)C
5 | > 32 | > 32 | CCCCCCCC(=O)O[C@@H]1[C@@H](C)C(=O)[C@H](C)C[C@](C)(O)[C@H](O[C@@H]2O[C@H](C)C[C@H](N(C)C)[C@H]2O)[C@@H](C)[C@H](O[C@H]2C[C@@](C)(OC)[C@@H](OC(=O)CCCCCCC)[C@H](C)O2)[C@@H](C)C(=O)O[C@H](CC)[C@]1(C)O
6 | 32 (≈ 39.2 µM) | 16 (≈ 19.6 µM) | C=CCCC(=O)O[C@@H]1[C@@H](C)C(=O)[C@H](C)C[C@](C)(O)[C@H](O[C@@H]2O[C@H](C)C[C@H](N(C)C)[C@H]2O)[C@@H](C)[C@H](O[C@H]2C[C@@](C)(OC)[C@@H](O)[C@H](C)O2)[C@@H](C)C(=O)O[C@H](CC)[C@]1(C)O

The remaining lines, values behind:

Row | Compound | MIC (Enterococcus faecalis) [µg/mL] | MIC (Staphylococcus aureus) [µg/mL]
7 | CC[C@H]1OC(=O)[C@H](C)[C@@H](O[C@H]2C[C@@](C)(OC)[C@@H](OP(=O)(Oc3ccccc3)Oc3ccccc3)[C@H](C)O2)[C@H](C)[C@@H](O[C@@H]2O[C@H](C)C[C@H](N(C)C)[C@H]2OC(C)=O)[C@@](C)(O)C[C@@H](C)C(=O)[C@H](C)[C@@H](OC(=O)CCNC(=O)OC(C)(C)C)[C@@]1(C)O | > 32 | > 32
8 | CC[C@H]1OC(=O)[C@H](C)[C@@H](O[C@H]2C[C@@](C)(OC)[C@@H](O)[C@H](C)O2)[C@H](C)[C@@H](O[C@@H]2O[C@H](C)C[C@H](N(C)C)[C@H]2OC(C)=O)[C@@](C)(O)C[C@@H](C)C(=O)[C@H](C)[C@@H](OC(=O)CCNC(=O)OC(C)(C)C)[C@@]1(C)O | > 32 | 32 (≈ 33.8 µM)
9 | CC[C@H]1OC(=O)[C@H](C)[C@@H](O[C@H]2C[C@@](C)(OC)[C@@H](O)[C@H](C)O2)[C@H](C)[C@@H](O[C@@H]2O[C@H](C)C[C@H](N(C)C)[C@H]2OC(=O)CCNC(=O)OC(C)(C)C)[C@@](C)(O)C[C@@H](C)C(=O)[C@H](C)[C@@H](OC(=O)CCNC(=O)OC(C)(C)C)[C@@]1(C)O | > 32 | > 32
10 | CCCCCCCC(=O)O[C@H]1[C@H](O[C@@H]2[C@@H](C)[C@H](O[C@H]3C[C@@](C)(OC)[C@@H](OP(=O)(Oc4ccccc4)Oc4ccccc4)[C@H](C)O3)[C@@H](C)C(=O)O[C@H](CC)[C@](C)(O)[C@H](OC(=O)CCCCCCC)[C@@H](C)C(=O)[C@H](C)C[C@]2(C)O)O[C@H](C)C[C@@H]1N(C)C | > 32 | > 32
11 | CCC(=O)O[C@H]1[C@H](O[C@@H]2[C@@H](C)[C@H](O[C@H]3C[C@@](C)(OC)[C@@H](OP(=O)(Oc4ccccc4)Oc4ccccc4)[C@H](C)O3)[C@@H](C)C(=O)O[C@H](CC)[C@](C)(O)[C@H](OC(=O)CC)[C@@H](C)C(=O)[C@H](C)C[C@]2(C)O)O[C@H](C)C[C@@H]1N(C)C | > 32 | > 32
12 | C=CCCC(=O)O[C@H]1[C@H](O[C@@H]2[C@@H](C)[C@H](O[C@H]3C[C@@](C)(OC)[C@@H](O)[C@H](C)O3)[C@@H](C)C(=O)O[C@H](CC)[C@](C)(O)[C@H](OC(=O)CCC=C)[C@@H](C)C(=O)[C@H](C)C[C@]2(C)O)O[C@H](C)C[C@@H]1N(C)C | > 32 | 32 (≈ 35.6 µM)
13 | CC[C@H]1OC(=O)[C@H](C)[C@@H](O[C@H]2C[C@@](C)(OC)[C@@H](O)[C@H](C)O2)[C@H](C)[C@@H](O[C@@H]2O[C@H](C)C[C@H](N(C)C)[C@H]2O)[C@@](C)(O)C[C@@H](C)C(=O)[C@H](C)[C@@H](OC(=O)CCNC(=O)OC(C)(C)C)[C@@]1(C)O | > 32 | 32 (≈ 35.4 µM)
14 | C=CCCC(=O)O[C@H]1[C@H](O[C@@H]2[C@@H](C)[C@H](O[C@H]3C[C@@](C)(OC)[C@@H](OP(=O)(Oc4ccccc4)Oc4ccccc4)[C@H](C)O3)[C@@H](C)C(=O)O[C@H](CC)[C@](C)(O)[C@H](OC(=O)CCC=C)[C@@H](C)C(=O)[C@H](C)C[C@]2(C)O)O[C@H](C)C[C@@H]1N(C)C | > 32 | > 32
15 | CC[C@H]1OC(=O)[C@H](C)[C@@H](O[C@H]2C[C@@](C)(OC)[C@@H](O)[C@H](C)O2)[C@H](C)[C@@H](O[C@@H]2O[C@H](C)C[C@H](N(C)C)[C@H]2O)[C@](C)(O)C[C@@H](C)C(=O)[C@H](C)[C@@H](O)[C@]1(C)O [ERYTHROMYCIN] | 2 (≈ 2.73 µM) | 1 (≈ 1.36 µM)
